Columns and labels:
Mus musculus [1] = species on record: Mus musculus; experiment: Concentration of the Compound that inhibits electrically-induced contractions of the mouse vas deferens by 50%; format: functional, organism-based
How it was run: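 Electrically stimulated isolated mouse vas deferens at 37 °C. Buffer had no tyrosine, ascorbic acid or disodium edetate. IC50 is the concentration that halves contractions, given as mean ± SD of two or three experiments.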

NG108-15 = experiment: Concentration that inhibited PGE-stimulated cAMP formation by 50%, in NG108-15 cells.; format: functional, cell-based; conditions: Murinae
How it was run: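 NG108-15 neuroblastoma cells stimulated with PGE1. cAMP measured by radioimmunoassay. EC50 is the concentration that inhibits 50% of stimulated cAMP formation, given as mean ± SD of two determinations.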

Mus musculus [2] = species on record: Mus musculus; experiment: Antinociceptive effect determined at 30 min post injection by writhing test; format: functional, organism-based
Mus musculus [3] = species on record: Mus musculus; experiment: Antinociceptive effect determined at 30 min post injection by tail flick test; format: functional, organism-based
How it was run: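 Male CD-1 mice, 20–30 g, screened beforehand (TFL ≤ 4.0 s or HPL ≤ 15 s). Groups of 10 dosed sc with vehicle or 10, 30 or 100 mg/kg at 10 mL/kg. Radiant-heat beam focused on blackened tail, and withdrawal latency read by photosensor as the mean of two readings (12 s cutoff). ED50 ± SE in mg/kg taken at 30 min.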

Mus musculus [4] = experiment: Antinociceptive effect determined at 30 min post injection by writhing test; Inactive at 30 mg/kg, the highest dose tested.; format: functional, organism-based; design: dose 30 mg/kg
[5] = target: Delta-type opioid receptor (Rattus norvegicus, UniProt P33533); experiment: Compound was evaluated for its binding affinity by displacement [3H]- DSLET from Opioid receptor delta 1 by using opioid radioligand binding assay
Sequence of Delta-type opioid receptor (P33533 whole entry): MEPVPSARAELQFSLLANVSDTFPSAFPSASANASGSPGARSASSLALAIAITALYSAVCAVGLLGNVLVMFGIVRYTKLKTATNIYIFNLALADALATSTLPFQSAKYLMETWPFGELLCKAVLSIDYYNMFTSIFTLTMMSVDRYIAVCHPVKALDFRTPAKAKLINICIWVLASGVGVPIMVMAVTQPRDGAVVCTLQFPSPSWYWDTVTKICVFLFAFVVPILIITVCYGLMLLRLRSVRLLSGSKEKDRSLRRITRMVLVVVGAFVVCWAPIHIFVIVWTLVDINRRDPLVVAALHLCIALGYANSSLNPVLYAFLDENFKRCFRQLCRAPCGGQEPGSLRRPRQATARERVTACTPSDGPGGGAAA
How it was run: (§1)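 Male Sprague-Dawley rat forebrain membranes in 50 mM Tris, pH 7.4. Competition against [3H]DSLET (2 nM final, δ) or [3H]DAMPGO (4 nM final, μ). Nonspecific binding defined with 10 μM levorphan. Incubated 60–90 min at 25 °C, then filtered on GF/B and counted. Ki given as mean ± SEM from at least three experiments.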

Mu-type opioid receptor = Mu-type opioid receptor (Rattus norvegicus, UniProt P33535); experiment: Compound was evaluated for its binding affinity by displacement of [3H]- DAMPGO from opioid receptor mu by using opioid radioligand binding assay; how it was run: as §1
Sequence of Mu-type opioid receptor (P33535 whole entry): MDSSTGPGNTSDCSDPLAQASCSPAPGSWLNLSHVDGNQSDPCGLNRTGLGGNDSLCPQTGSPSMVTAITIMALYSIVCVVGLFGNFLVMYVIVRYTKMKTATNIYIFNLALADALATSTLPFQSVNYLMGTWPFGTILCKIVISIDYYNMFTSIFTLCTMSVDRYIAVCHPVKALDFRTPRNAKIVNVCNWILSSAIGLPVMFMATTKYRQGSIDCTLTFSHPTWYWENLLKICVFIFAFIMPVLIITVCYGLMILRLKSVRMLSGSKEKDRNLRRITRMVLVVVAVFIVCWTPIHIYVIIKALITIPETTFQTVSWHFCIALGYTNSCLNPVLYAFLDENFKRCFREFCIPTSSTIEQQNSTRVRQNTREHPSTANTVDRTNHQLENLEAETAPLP

[6] = target: Mu-type opioid receptor (Rattus norvegicus) (UniProt P33535); experiment: Ratio on opioid receptor mu (ki(nM)) to the opioid receptor delta (Ki(nM))
Sequence of Mu-type opioid receptor (Rattus norvegicus) (P33535 whole entry): as above

Compound | Ki [5] | Ki (Mu-type opioid receptor) | Ratio [6] | further results
CC1(C)SSC(C)(C)[C@@H](NC(=O)[C@@H](N)Cc2ccc(O)cc2)C(=O)NCC(=O)N[C@@H](Cc2ccccc2)C(=O)N[C@H]1C(=O)O | – | – | – | EC50 (Mus musculus [1]; Mus musculus): 0.0052 µM; EC50 (NG108-15): 0.018 µM
COC(=O)[C@@H]1NC(=O)[C@H](Cc2ccccc2)NC(=O)CNC(=O)[C@H](NC(=O)[C@@H](N)Cc2c(C)cc(O)cc2C)C(C)(C)SSC1(C)C.Cl | – | – | – | EC50 (Mus musculus [1]; Mus musculus): 0.00065 µM; EC50 (NG108-15): 0.0011 µM; EC50 (Mus musculus [2]): 2.1 mg/kg; EC50 (Mus musculus [3]): 40 mg/kg
COC(=O)[C@@H]1NC(=O)[C@H](Cc2ccccc2)NC(=O)CNC(=O)[C@H](NC(=O)[C@@H](N)Cc2ccc(O)cc2)C(C)(C)SSC1(C)C.Cl | – | – | – | EC50 (Mus musculus [1]; Mus musculus): 0.0105 µM; EC50 (NG108-15): 0.021 µM; EC50 (Mus musculus [4]): Not Active
COC(=O)[C@H]1NC(=O)C(Cc2ccccc2)OCCNC(=O)[C@@H](NC(=O)[C@@H](N)Cc2c(C)cc(O)cc2C)C(C)(C)SSC1(C)C (single isomer, unassigned; less polar) [listing 1 of 2 here] | 0.043 µM | 0.0065 µM | – | EC50 (Mus musculus [1]): 0.143 µM
COC(=O)[C@H]1NC(=O)C(Cc2ccccc2)/C=C\CNC(=O)[C@@H](NC(=O)[C@@H](N)Cc2c(C)cc(O)cc2C)C(C)(C)SSC1(C)C (single isomer, unassigned; less polar) [listing 1 of 2 here] | 0.045 µM | 0.032 µM | – | EC50 (Mus musculus [1]): > 1 µM
COC(=O)[C@H]1NC(=O)C(Cc2ccccc2)CCCNC(=O)[C@@H](NC(=O)[C@@H](N)Cc2c(C)cc(O)cc2C)C(C)(C)SSC1(C)C (single isomer, unassigned; less polar) [listing 1 of 2 here] | 0.079 µM | 0.176 µM | – | –
COC(=O)[C@H]1NC(=O)C(Cc2ccccc2)/C=C\CNC(=O)[C@@H](NC(=O)[C@@H](N)Cc2c(C)cc(O)cc2C)C(C)(C)SSC1(C)C (single isomer, unassigned; less polar) [listing 2 of 2 here] | – | – | 0.7 | –
COC(=O)[C@H]1NC(=O)C(Cc2ccccc2)CCCNC(=O)[C@@H](NC(=O)[C@@H](N)Cc2c(C)cc(O)cc2C)C(C)(C)SSC1(C)C (single isomer, unassigned; less polar) [listing 2 of 2 here] | – | – | 2.3 | –
COC(=O)[C@H]1NC(=O)C(Cc2ccccc2)OCCNC(=O)[C@@H](NC(=O)[C@@H](N)Cc2c(C)cc(O)cc2C)C(C)(C)SSC1(C)C (single isomer, unassigned; less polar) [listing 2 of 2 here] | – | – | 0.15 | –
COC(=O)[C@H]1NC(=O)C(Cc2ccccc2)OCCNC(=O)[C@@H](NC(=O)[C@@H](N)Cc2c(C)cc(O)cc2C)C(C)(C)SSC1(C)C (single isomer, unassigned; more polar) [listing 1 of 2 here] | 0.091 µM | 0.15 µM | – | EC50 (Mus musculus [1]): > 1 µM
COC(=O)[C@H]1NC(=O)C(Cc2ccccc2)/C=C\CNC(=O)[C@@H](NC(=O)[C@@H](N)Cc2c(C)cc(O)cc2C)C(C)(C)SSC1(C)C (single isomer, unassigned; more polar) [listing 1 of 2 here] | 0.0023 µM | 0.0011 µM | – | EC50 (Mus musculus [1]): 0.247 µM
COC(=O)[C@H]1NC(=O)C(Cc2ccccc2)CCCNC(=O)[C@@H](NC(=O)[C@@H](N)Cc2c(C)cc(O)cc2C)C(C)(C)SSC1(C)C (single isomer, unassigned; more polar) [listing 1 of 2 here] | 0.021 µM | 0.011 µM | – | EC50 (Mus musculus [1]; Mus musculus): > 1 µM
COC(=O)[C@H]1NC(=O)C(Cc2ccccc2)/C=C\CNC(=O)[C@@H](NC(=O)[C@@H](N)Cc2c(C)cc(O)cc2C)C(C)(C)SSC1(C)C (single isomer, unassigned; more polar) [listing 2 of 2 here] | – | – | 0.5 | –
COC(=O)[C@H]1NC(=O)C(Cc2ccccc2)CCCNC(=O)[C@@H](NC(=O)[C@@H](N)Cc2c(C)cc(O)cc2C)C(C)(C)SSC1(C)C (single isomer, unassigned; more polar) [listing 2 of 2 here] | – | – | 0.5 | –
COC(=O)[C@H]1NC(=O)C(Cc2ccccc2)OCCNC(=O)[C@@H](NC(=O)[C@@H](N)Cc2c(C)cc(O)cc2C)C(C)(C)SSC1(C)C (single isomer, unassigned; more polar) [listing 2 of 2 here] | – | – | 1.7 | –

— ChEMBL document CHEMBL1125510, “Analogs of the delta opioid receptor selective cyclic peptide [2-D-penicillamine,5-D-penicillamine]-enkephalin: 2',6'-dimethyltyrosine and Gly3-Phe4 amide bond isostere substitutions” (J Med Chem, 1992)
